The structures appear in SMILES notation. Where a SMILES comes first, the peptide text is derived from it. [ ]: non-standard residue; d: D form. Ac6c = NC1(C(=O)O)CCCCC1; Ac5c = NC1(C(=O)O)CCCC1; Deg = CCC(N)(CC)C(=O)O; Ac3c = NC1(C(=O)O)CC1

What all share (type): functional
Assay [1] has as its system Rattus norvegicus. The experiment in a line: Effect (PLG inhibitor) on apomorphine-Induced rotational behavior in rats at a dose of 0.10 ug/Kg. Summed up:
(§1)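 Rats carrying unilateral 6-hydroxydopamine lesions of the substantia nigra; test compound given ip, then apomorphine 0.25 mg/kg ip. Contralateral rotations counted over 10 min and expressed as percentage change from control rotational response; n = 5 per group; significance versus respective control group (p < 0.05, p < 0.01).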

The test system of assay [2] is Rattus norvegicus. The experiment in a line: Effect (PLG inhibitor) on apomorphine-Induced rotational behavior in rats at a dose of 1.0 ug/Kg. Summed up:
as §1

The subject of assay [3] is Rattus norvegicus. The experiment in a line: Effect (PLG inhibitor) on apomorphine-Induced rotational behavior in rats at a dose of 10.0 ug/Kg. In outline: as §1
For assay [4], the system named is Rattus norvegicus. Briefly: Effect (PLG inhibitor) on apomorphine-Induced rotational behavior in rats at a dose of 0.01 ug/Kg. In outline: as §1

Regarding `NC(=O)CN1CC[C@@H](NC(=O)[C@@H]2CCCN2)C1=O`, the Change came out at 20% in the assay on Rattus norvegicus [1], 75% with Rattus norvegicus [2] and 191% in the assay on Rattus norvegicus [3].

Regarding `NC(=O)C1(N2CC[C@@H](NC(=O)[C@@H]3CCCN3)C2=O)CCCCC1`, the Change is listed as 1% with Rattus norvegicus [1], 7% with Rattus norvegicus [4], 19% with Rattus norvegicus [2] and -2% in the assay on Rattus norvegicus [3].

As for `CCC(CC)(C(N)=O)N1CC[C@@H](NC(=O)[C@@H]2CCCN2)C1=O`, the Change in the assay on Rattus norvegicus [1] is given as -3%; in the assay on Rattus norvegicus [4], 2%; in the assay with Rattus norvegicus [2] it was 17%; in the assay with Rattus norvegicus [3] it was 8%.

For `NC(=O)C1(N2CC[C@@H](NC(=O)[C@@H]3CCCN3)C2=O)CCCC1`, the Change is -5% in the assay with Rattus norvegicus [1], 4% with Rattus norvegicus [4], 19% in the assay with Rattus norvegicus [2] and -4% in the assay on Rattus norvegicus [3].

For `NC(=O)C1(N2CC[C@@H](NC(=O)[C@@H]3CCCN3)C2=O)CC1`, the Change is on record as 10% with Rattus norvegicus [1], -6% in the assay on Rattus norvegicus [4], -8% in the assay with Rattus norvegicus [2] and 4% in the assay on Rattus norvegicus [3].

For the compound `CC(C)C[C@H](NC(=O)[C@@H]1CCCN1)C(=O)NC1(C(N)=O)CC1` (H-Pro-Leu-[Ac3c]-NH2), the Change is 18% in the assay on Rattus norvegicus [1], 15% in the assay on Rattus norvegicus [4], 8% in the assay with Rattus norvegicus [2] and -7% in the assay on Rattus norvegicus [3].

As to `CC(C)C[C@H](NC(=O)[C@@H]1CCCN1)C(=O)NC1(C(N)=O)CCCC1` (H-Pro-Leu-[Ac5c]-NH2), the Change was -1% in the assay on Rattus norvegicus [1], -15% in the assay on Rattus norvegicus [4], 5% in the assay with Rattus norvegicus [2] and -26% in the assay with Rattus norvegicus [3].

With `CC(C)C[C@H](NC(=O)[C@@H]1CCCN1)C(=O)NC1(C(N)=O)CCCCC1` (H-Pro-Leu-[Ac6c]-NH2), the Change with Rattus norvegicus [1] is listed as 14%; in the assay with Rattus norvegicus [4], -2%; in the assay on Rattus norvegicus [2] it was -2%; with Rattus norvegicus [3], -25%.

In the case of `CCC(CC)(NC(=O)[C@H](CC(C)C)NC(=O)[C@@H]1CCCN1)C(N)=O` (H-Pro-Leu-[Deg]-NH2), the Change in the assay on Rattus norvegicus [1] is 31%; with Rattus norvegicus [4], 6%; in the assay with Rattus norvegicus [2], 56%; with Rattus norvegicus [3] it was 1%.

These data come from ChEMBL document CHEMBL1132194, “Synthesis and dopamine receptor modulating activity of novel peptidomimetics of L-prolyl-L-leucyl-glycinamide featuring alpha,alpha-disubstituted amino acids” (1999).
